High-throughput results: PubChem BioAssay, several laboratories
In the library only some 2.1% were active in any assay of this set; here they are far more common.
IMP-1 inh-1: IMP-1 metallo-beta-lactamase inhibitors, primary screen, biochemical, epi-absorbance readout, Pseudomonas aeruginosa enzyme. metallo-beta-lactamase IMP-1 (Pseudomonas aeruginosa). purified IMP-1, nitrocefin hydrolysis, epi-absorbance fluorescence. inhibition, % at 5.6 µM. 0.45% of 290,000 active;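 active = inhibition above the mean plus 3 SD of all compounds in the same screening run, cut at about 4.5% in these data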
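System: purified recombinant IMP-1 beta-lactamase. Medium: Zinc- and detergent-supplemented HEPES buffer, pH 7.1. Compound: one 5.6 µM dose […]. Schedule: 15 min preincubation plus 25 min reaction at 25 °C. Technique: Epi-absorbance fluorescence, 480 nm excitation, 530 nm emission.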
CRFBP-R2 agonist: agonists of CRF-BP/CRF-R2 complex, primary screen, cell-based, HEK293, calcium dye fluorescence, uHTS; calcium dye fluorescence (FLIPR); percent of saturating CRF peptide response; activation, % at 13.2 µM; AID 588473, 2011; 0.46% of 350,000 active; CRF-binding protein / CRF receptor 2 complex (human);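 active = activation of at least 50%, plus an integration ratio under a set limit after plate pattern correction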
TRPML3 agonist: human TRPML3 channel agonists, primary screen, cell-based, HEK293 TRPML3-YFP, Fluo-8 calcium fluorescence, 3 µM; activation, % at 3 µM; 0.29% of 220,000 active; Mucolipin-3 (Homo sapiens), Q8TDD5; 100% = the carbachol control signal; AID 1448, 2008;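 active = activation above its plate's cutoff, the mean activation of the plate's test wells plus 3 SD, cut at about 12% in these data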
Target sequence (Q8TDD5 whole entry, looked up): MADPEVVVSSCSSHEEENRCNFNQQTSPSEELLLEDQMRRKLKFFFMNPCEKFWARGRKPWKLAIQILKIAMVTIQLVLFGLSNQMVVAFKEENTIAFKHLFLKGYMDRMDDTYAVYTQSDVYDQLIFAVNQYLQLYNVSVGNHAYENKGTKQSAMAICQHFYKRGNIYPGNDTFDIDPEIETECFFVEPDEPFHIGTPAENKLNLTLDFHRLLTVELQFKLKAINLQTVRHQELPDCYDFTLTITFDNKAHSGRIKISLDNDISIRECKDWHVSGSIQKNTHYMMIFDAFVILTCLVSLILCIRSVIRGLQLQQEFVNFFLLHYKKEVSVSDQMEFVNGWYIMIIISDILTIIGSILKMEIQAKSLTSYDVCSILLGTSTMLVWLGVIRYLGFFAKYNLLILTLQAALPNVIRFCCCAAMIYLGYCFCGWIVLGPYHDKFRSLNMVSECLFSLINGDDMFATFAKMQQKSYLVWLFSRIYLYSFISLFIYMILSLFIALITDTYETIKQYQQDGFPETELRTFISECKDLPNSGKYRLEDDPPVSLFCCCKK
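Test system – HEK293 line with stable expression of human TRPML3-YFP channel · Control set – carbachol 87 µM final as high control (100%), DMSO as low control (0%) · Signal – Fluo-8 calcium dye fluorescence, ex 470-495, em 515-575 nm · Incubation – 1-h 37 °C dye load, 5-s basal, 120-s post-compound reads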
zfTRPN1 agonist: zebrafish TRPN1 channel agonists, primary screen, cell-based, HEK293, calcium fluorescence. AID 1424, 2008. HEK293 zebrafish TRPN1-YFP, Fluo-8 calcium fluorescence; 100% = response to 87 µM carbachol. transient receptor potential cation channel N1 (TRPN1/NompC), Danio rerio. activation, % at 3 µM. 0.18% of 220,000 active;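 active = activation above its plate's cutoff, the mean activation of test wells on that plate plus 3 SD, cut at about 19% in these data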
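Control set: carbachol 87 µM as high control, DMSO as low control; system: HEK293 stable line with zebrafish TRPN1-YFP; read-out: % activation versus carbachol response; detection: intracellular calcium fluorescence with Fluo-8; doses: single test compound dose, 3 µM nominal, 0.3% DMSO; schedule: dye 1 h 37 °C plus 30 min RT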
VIM-2 inh: VIM-2 metallo-beta-lactamase inhibitors, primary screen, biochemical, epi-absorbance readout, Pseudomonas aeruginosa enzyme. purified VIM-2, nitrocefin hydrolysis, epi-absorbance fluorescence. inhibition, % at 5.6 µM. 0.89% of 290,000 active. AID 1527, 2009;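 active = inhibition above the mean of all tested compounds plus 3 SD, cutoff set per screening run, cut at about 7.5% in these data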;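 note: red hydrolysis product quenches plate fluorescence so inhibitors raise well fluorescence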
CRFR2-BP antag: antagonists of CRF-BP/CRF-R2 complex, primary screen, cell-based, HEK293, calcium dye fluorescence, uHTS | CRF-induced calcium fluorescence | 0.59% of 350,000 active | inhibition, % at 11.8 µM;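 active = inhibition of the ligand-induced calcium signal above about 50% at the single tested concentration, limit read from the data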
IMP-1 inh-2: IMP-1 metallo-beta-lactamase inhibitors, confirmation, selectivity assay for selective VIM-2 inhibitor project, biochemical, epi-absorbance readout, triplicate; shares compounds with VIM-2 inh; inhibition, % at 5.6 µM; purified IMP-1, nitrocefin hydrolysis, epi-absorbance fluorescence; 1,300 tested, under 10 active; call rule not given here
VIM-2 FRET inh: VIM-2 inhibitors in FRET format, confirmation, artefact control for selective VIM-2 inhibitor project, biochemical, epi-absorbance artifact exclusion; shares compounds with VIM-2 inh; purified VIM-2, CCF2 FRET substrate hydrolysis; inhibition, % at 5.6 µM; 23% of 1,300 active; AID 1857, 2009;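 active = inhibition above the mean of all tested compounds plus 3 SD, cut at about 19% in these data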
TEM-1 counter: TEM-1 serine beta-lactamase inhibitors, counter-screen for VIM-2 inhibitor project, biochemical, epi-absorbance, HTS; shares compounds with VIM-2 inh; Purified TEM-1, nitrocefin hydrolysis, epi-absorbance fluorescence; inhibition, % at 5.6 µM; 3% of 1,300 active; AID 1866, 2009;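 active = inhibition above that campaign's mean inhibition plus 3 SD, cut at about 0.46% in these data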
VIM-2 confirm 2: VIM-2 metallo-beta-lactamase inhibitors, confirmation, biochemical, epi-absorbance, hits shared with IMP-1 screen; shares compounds with VIM-2 inh; purified VIM-2, nitrocefin hydrolysis; inhibition, % at 5.6 µM; 96% of 1,300 active;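 active = inhibition of the VIM-2 beta-lactamase enzyme above about 11% from the earlier first-round screen, limit read from the data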
A number is an active result; i = inactive; nt = no result shown.

SMILES	IMP-1 inh-1	CRFBP-R2 agonist	TRPML3 agonist	zfTRPN1 agonist	VIM-2 inh	CRFR2-BP antag	IMP-1 inh-2	VIM-2 FRET inh	TEM-1 counter	VIM-2 confirm 2
Cc1sc2ncnc(NCCc3ccc(S(N)(=O)=O)cc3)c2c1C	i	i	i	i	18.5	i	i	i	i	16.4
Cc1ccc(S(=O)(=O)N2CCCC(C(=O)N(Cc3cccs3)C3CC3)C2)cc1 (stereo not drawn)	i	i	i	i	i	i	nt	nt	nt	nt
Oc1[nH]c2ccccc2c1C=Nc1ccccc1	i	i	i	i	12	i	i	25	i	21
Cn1nc(-c2ccc(OCC(N)=O)cc2)c2ccccc2c1=O	i	i	i	i	13	i	i	i	i	30
Cc1ccc(S(=O)(=O)N[C@@H](Cc2ccccc2)C(=O)N2CCC[C@@H]2C(=O)O)cc1	i	i	nt	nt	i	i	nt	nt	nt	nt
OC(CON=C1c2ccccc2-c2ccccc21)CN1CCNCC1 (stereo not drawn)	i	i	i	i	30	i	i	i	i	45
CCOc1ccc2nc(NCCNC(=S)NCCCN(C)C)c(C#N)cc2c1	i	i	i	i	13.1	i	i	i	i	18.4
O=C(CCNS(=O)(=O)c1ccc(OC(F)(F)F)cc1)Nc1cccc(S(=O)(=O)N2CCCC2)c1	nt	i	nt	nt	nt	i	nt	nt	nt	nt
O=C(CSc1nnc(NC(=O)c2ccccc2)s1)NCc1ccco1	i	i	nt	nt	25	i	i	44	i	28
O=[N+]([O-])c1c(Nc2ccc(O)cc2)cc(Cl)c2nonc12	i	i	nt	nt	22	67	i	i	i	32
O=C(Nc1nccs1)C1CCN(S(=O)(=O)c2cccnc2)CC1	nt	i	nt	nt	nt	i	nt	nt	nt	nt
COc1ccc(OC)c(Nc2c3c(nc4ccccc24)CCC3)c1	i	i	nt	nt	13	i	i	i	i	20
CCc1nnc2c(NCCc3ccc(OC)c(OC)c3)nc3ccccc3n12	i	i	nt	nt	15	i	i	i	i	21
O=C(NCc1cc(C(F)(F)F)ccc1Cl)c1cccc2c1C(=O)c1ccc(N3CCC(N4CCCCC4)CC3)cc1S2(=O)=O	nt	i	nt	nt	nt	i	nt	nt	nt	nt
O=C(O)c1cc(-c2ccccc2)n(-c2ccccc2)n1	i	i	i	i	i	i	nt	nt	nt	nt
COc1cccc(C(=O)NCC(c2ccco2)N2CCOCC2)c1 (stereo not drawn)	nt	i	nt	nt	nt	i	nt	nt	nt	nt
C=CCNC(=O)c1cc2c(=O)n3cccc(C)c3nc2s1	i	i	nt	nt	18.9	i	i	i	i	26.1
O=C(c1ccccn1)N1CCCC(N2CCN(c3ccc(F)cc3)CC2)C1 (stereo not drawn)	i	i	nt	nt	i	i	nt	nt	nt	nt
COc1ccccc1N1CCN(C(=O)C2CCC(CNS(=O)(=O)c3ccc(NC(C)=O)cc3)CC2)CC1 (stereo not drawn)	i	i	nt	nt	i	i	nt	nt	nt	nt
O=C1/C(=C\c2ccc(-c3ccccc3Cl)o2)SC(=S)N1CC1CCCO1 (stereo not drawn)	i	i	i	i	i	i	nt	nt	nt	nt
COc1ccc(/C=C2/Sc3ccc(C(=O)NCCCN4CCOCC4)cc3NC2=O)cc1OC	i	i	nt	nt	22	i	i	19	i	25
Cc1n[nH]c(C)c1CCCCOc1ccc([N+](=O)[O-])cc1	i	i	nt	nt	20.2	i	i	46.9	i	29.7
COc1cccc(CCNC(=O)c2ccc(OC)c(OC3CCN(C(C)C)CC3)c2)c1	i	i	nt	nt	i	i	nt	nt	nt	nt
CC(C)C(NS(=O)(=O)c1ccc2c(c1)Cc1cc(S(=O)(=O)NC(C(=O)O)C(C)C)ccc1-2)C(=O)O (stereo not drawn)	i	i	nt	nt	i	i	nt	nt	nt	nt
O=C(CSc1n[nH]c(-c2ccccc2F)n1)Nc1cc(F)ccc1F	nt	i	nt	nt	nt	i	nt	nt	nt	nt
SMILES	IMP-1 inh-1	CRFBP-R2 agonist	TRPML3 agonist	zfTRPN1 agonist	VIM-2 inh	CRFR2-BP antag	IMP-1 inh-2	VIM-2 FRET inh	TEM-1 counter	VIM-2 confirm 2
COc1ccc(-c2cc3c(=O)n(CC(=O)NCCCN4CCC(N5CCCCC5)CC4)nc(C)n3n2)cc1	i	i	nt	nt	24.4	i	i	i	i	31.5
O=C(CSc1nnc(NC(=O)c2cccc(F)c2)s1)NCc1ccco1	i	i	nt	nt	33	i	i	54	i	39
CCc1cc(=O)oc2cc(C)cc(OCC(=O)NCc3ccncc3)c12	i	i	nt	nt	20	i	i	i	i	30
CN(C)CCCN1C(=O)c2cccc3c(Br)ccc(c23)C1=O	i	i	i	i	12	i	i	i	i	18
COc1cccc(-c2nc(N)nc(SC)c2C#N)c1	i	i	i	i	i	i	nt	nt	nt	nt
O=C(NCCN1CCOCC1)c1cccn2c(=O)c3c4c(sc3nc12)CCCC4	i	nt	i	i	17	nt	i	i	i	47
COc1ccc(CNC(=O)C[C@@H]2C[C@H]3c4cc(NC(=O)NC5CCCC5)ccc4O[C@H]3[C@H](CO)O2)cc1	nt	i	nt	nt	nt	i	nt	nt	nt	nt
